Data: ChEMBL document CHEMBL2434858, “Synthesis and allosteric modulation of the dopamine receptor by peptide analogs of L-prolyl-L-leucyl-glycinamide (PLG) modified in the L-proline or L-proline and L-leucine scaffolds” (Eur J Med Chem, 2013)
The source made the active and inactive calls. The calls are words filed in the database; no cut-off is given here. Residues, ends and D or L forms follow the SMILES beside them.

What was measured:
[1] = molecular target: D(2) dopamine receptor (Homo sapiens) (UniProt P14416); experiment: Positive allosteric modulation of human dopamine D2S receptor expressed in CHO cell membranes assessed as stimulation of [3H]-NPA binding at 1 to 10 uM after 60 mins by beta scintillation counting analysis
Sequence of D(2) dopamine receptor (Homo sapiens) (P14416 whole entry): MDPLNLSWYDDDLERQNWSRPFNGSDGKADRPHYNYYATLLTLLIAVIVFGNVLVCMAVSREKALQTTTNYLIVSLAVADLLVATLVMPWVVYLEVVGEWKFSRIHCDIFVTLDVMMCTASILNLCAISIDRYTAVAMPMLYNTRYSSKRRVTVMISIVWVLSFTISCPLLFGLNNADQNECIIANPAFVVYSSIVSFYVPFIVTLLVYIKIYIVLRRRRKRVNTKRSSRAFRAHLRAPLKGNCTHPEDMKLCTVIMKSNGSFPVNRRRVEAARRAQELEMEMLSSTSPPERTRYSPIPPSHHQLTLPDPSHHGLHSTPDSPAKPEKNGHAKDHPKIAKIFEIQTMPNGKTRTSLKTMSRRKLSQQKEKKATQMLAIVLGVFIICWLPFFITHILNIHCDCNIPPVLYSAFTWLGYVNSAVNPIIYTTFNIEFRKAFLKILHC
Procedure, shortened: (§1)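 Membranes from confluent CHO cells stably expressing human D2S, homogenized and spun at 48,400 g. Membranes were incubated with 0.25 nM [3H]NPA plus compound (eight concentrations) for 60 min at 25 °C in 50 mM Tris-HCl pH 7.4, 120 mM NaCl, 5 mM KCl, 4 mM MgCl2, 1 mM EDTA. Nonspecific binding was defined with (+)-butaclamol. Samples were filtered through PEI-treated filters. Result is % increase of specific binding over compound-free control; duplicates, three experiments, ANOVA.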

[2] = molecular target: D(2) dopamine receptor (Homo sapiens) (UniProt P14416); experiment: Positive allosteric modulation of human dopamine D2S receptor expressed in CHO cell membranes assessed as stimulation of [3H]-NPA binding at 10^-12 to 10^-9 M after 60 mins by beta scintillation counting analysis; procedure, shortened: as §1
[3] = molecular target: D(2) dopamine receptor (Homo sapiens) (UniProt P14416); experiment: Positive allosteric modulation of human dopamine D2S receptor expressed in CHO cell membranes assessed as stimulation of [3H]-NPA binding at 10^-8 to 10^-4 M after 60 mins by beta scintillation counting analysis; procedure, shortened: as §1

| Compound | Activity [1] | Activity [2] | Activity [3] |
| --- | --- | --- | --- |
| COC(=O)CNC(=O)[C@H](CC(C)C)NC(=O)[C@@H]1N[C@@H](CN=[N+]=[N-])C[C@H]1CN=[N+]=[N-] | Active | – | – |
| CC(C)C[C@H](NC(=O)[C@@H]1CCCN1)C(=O)NCC(N)=O (H-Pro-Leu-Gly-NH2) | – | Active | inactive |
| CC(C)[C@H](NC(=O)[C@@H]1N[C@@H](CN=[N+]=[N-])C[C@H]1CN=[N+]=[N-])C(=O)NCC(=O)O | Active | – | – |
| CC(C)C[C@H](NC(=O)[C@@H]1N[C@@H](CN=[N+]=[N-])C[C@H]1CN=[N+]=[N-])C(=O)NCC(=O)O | Active | – | – |
| COC(=O)CNC(=O)[C@@H](NC(=O)[C@H]1N[C@H](CN=[N+]=[N-])C[C@@H]1CN=[N+]=[N-])C(C)C | Active | – | – |
| CC(C)[C@H](NC(=O)[C@@H]1N[C@@H](CN=[N+]=[N-])C[C@H]1CN=[N+]=[N-])C(=O)NCC(N)=O | Active | – | – |
| CC(C)[C@H](NC(=O)[C@H]1N[C@H](CN=[N+]=[N-])C[C@@H]1CN=[N+]=[N-])C(=O)NCC(=O)O | – | Active | inactive |
| CC(C)C[C@H](NC(=O)[C@H]1N[C@H](CN=[N+]=[N-])C[C@@H]1CN=[N+]=[N-])C(=O)NCC(N)=O | Active | – | – |
| COC(=O)CNC(=O)[C@H](CC(C)C)NC(=O)[C@H]1N[C@H](CN=[N+]=[N-])C[C@@H]1CN=[N+]=[N-] | Active | – | – |
| CC(C)[C@H](NC(=O)[C@H]1N[C@H](CN=[N+]=[N-])C[C@@H]1CN=[N+]=[N-])C(=O)NCC(N)=O | – | Active | inactive |
| CC(C)C[C@H](NC(=O)[C@@H]1N[C@@H](CN=[N+]=[N-])C[C@H]1CN=[N+]=[N-])C(=O)NCC(N)=O | Active | – | – |
| COC(=O)CNC(=O)[C@@H](NC(=O)[C@@H]1N[C@@H](CN=[N+]=[N-])C[C@H]1CN=[N+]=[N-])C(C)C | Active | – | – |
